Sampled rows, rich in hits. Any-hit rate of the full collection: about 1.8%.
MsrA inh: bovine MsrA enzyme inhibitors, primary screen, biochemical, absorbance, HTS. purified bovine MsrA, absorbance read-out. inhibition, % at 15.5 µM. Methionine sulfoxide reductase A (Bos taurus). hit rate 0.75% among 360,000;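 further: 0% = vehicle wells with enzyme and 100% = reference inhibitor wells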
MIN6 prolif: inducers of MIN6 beta-cell proliferation, primary screen, ATP luminescence, uHTS; MIN6 cells proliferation, ATPlite luminescence, 48 h; cells starved in 0.2% serum; 100% = growth in 10% serum; hit rate 0.29% among 330,000; AID 2380, 2010; proliferation, % at 10 µM;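 active means compounds whose signal lies at least 3.5 SD above the mean of all wells on their plate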;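 further: 0% = DMSO-treated cells in low-serum medium and 100% = 10% serum control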
DAGLB inhibitor: DAGLB lipase inhibitors, primary screen, biochemical, fluorescence, HTS; hit rate 0.059% among 340,000; HEK293T DAGLB membrane lysate, EnzChek fluorogenic substrate; inhibition, % at 5.17 µM; in the data active means inhibition above about 34%;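 further: 0% = enzyme with vehicle and 100% = wells lacking enzyme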
Target sequence (Q8NCG7 whole entry, looked up): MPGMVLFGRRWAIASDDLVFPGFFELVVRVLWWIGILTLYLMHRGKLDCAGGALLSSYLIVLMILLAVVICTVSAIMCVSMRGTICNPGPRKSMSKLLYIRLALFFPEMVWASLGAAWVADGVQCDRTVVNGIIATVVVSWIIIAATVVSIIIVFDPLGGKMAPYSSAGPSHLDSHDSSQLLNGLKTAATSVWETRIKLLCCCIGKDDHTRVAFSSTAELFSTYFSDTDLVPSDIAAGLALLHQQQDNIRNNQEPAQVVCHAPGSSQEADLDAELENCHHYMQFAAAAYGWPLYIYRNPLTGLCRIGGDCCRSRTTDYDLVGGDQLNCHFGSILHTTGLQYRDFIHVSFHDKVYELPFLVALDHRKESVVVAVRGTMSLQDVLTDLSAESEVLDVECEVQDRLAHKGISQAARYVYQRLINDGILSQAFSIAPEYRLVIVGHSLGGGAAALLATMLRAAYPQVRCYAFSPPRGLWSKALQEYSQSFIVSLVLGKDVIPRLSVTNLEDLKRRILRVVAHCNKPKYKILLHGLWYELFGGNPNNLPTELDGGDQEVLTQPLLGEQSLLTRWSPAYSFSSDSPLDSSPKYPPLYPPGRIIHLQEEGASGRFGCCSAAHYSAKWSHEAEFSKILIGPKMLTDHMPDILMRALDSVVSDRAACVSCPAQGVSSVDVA
MT1-MMP act inh: blockers of MT1-MMP proenzyme processing, primary screen, HT1080 RFP-PRO-GFP cells, GFP/RFP fluorescence. Matrix metalloproteinase-14 (Homo sapiens), P50281. GFP/RFP ratio fluorescence, overnight; percent of plate control window, DMSO zero. GFP/RFP ratio change, % at 20 µM. hit rate 0.061% among 360,000. AID 651647, 2012;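 active means GFP/RFP ratio change of at least 30% with cell ATP level not reduced by more than half and red fluorescence within 50% of control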
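Test system: HT1080 cells expressing an RFP-PRO-GFP fluorescent reporter construct / Compound dosing: single-point 20 µM compound, 1% DMSO / Schedule: cells overnight before dosing, compound overnight, 37 °C, 5% CO2 / Evaluation: GFP/RFP fluorescence ratio / Control set: DMSO and RFP-L50D-GFP cell wells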
bovine MsrA act: bovine MsrA enzyme activators, primary screen, biochemical, absorbance, HTS | purified bovine MsrA, absorbance read-out | activation, % at 10.6 µM | hit rate 0.3% among 360,000 | AID 602163, 2012; in the data active means activation above about 7.5%;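 further: 0% = vehicle and 100% = reference activator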
SKN-1 block: suppressors of acrylamide-induced Pgst-4::GFP reporter in worms, primary screen, SKN-1 inhibitor project, whole organism, uHTS, GFP/RFP fluorescence ratio, strain VP596; C. elegans VP596 Pgst-4::GFP/RFP ratio, 24 h; inhibition, % at 21.8 µM; hit rate 0.49% among 360,000;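 active means interference check ratio from 0.5 to 1.5 plus GFP to RFP signal ratio inhibition reaching or exceeding a fixed threshold, cut at about 30% in these data, passing the limit was not always enough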
MsrA inh confirm: bovine MsrA inhibitors, retest, confirmation, biochemical, absorbance, HTS | shares compounds with MsrA inh | purified bovine MsrA, absorbance read-out | inhibition, % at 15.5 µM | hit rate 41% among 2,300 | AID 651822, 2012;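 further: coupled to thioredoxin reductase with NADPH and selenocystamine and DMSO as substrate; 0% = vehicle only and 100% = full effect of reference inhibitor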
Active calls of the source: *. Unless noted, no stated cut-off is given here; in the data, active means inhibition above about 4.5%; inactive means the rest.

Screening O=[N+]([O-])c1cc([N+](=O)[O-])c(N2CCOCC2)cc1NCc1ccccc1 returned MsrA inh 36*, MIN6 prolif -4, DAGLB inhibitor 0, MT1-MMP act inh 6, bovine MsrA act -2, SKN-1 block 13 and MsrA inh confirm 36*.
O=C(N/N=C/c1cnc(N2CCCCC2)s1)c1ccc(C(F)(F)F)cc1 was read as MsrA inh 1, MIN6 prolif -6, DAGLB inhibitor 2, MT1-MMP act inh -4, bovine MsrA act -4 and SKN-1 block 2.
COc1cc(C(=O)N(C)CCOc2ccccc2)ccc1OCC(=O)Nc1cccc(C(F)(F)F)c1 was read as MsrA inh 0, MIN6 prolif -6, DAGLB inhibitor -6, MT1-MMP act inh -6, bovine MsrA act -1 and SKN-1 block 8.
`O=C(NNC(=O)C1CC1)c1cc2cc3ccccc3nc2s1` gave MsrA inh 4.9*, MIN6 prolif -2, DAGLB inhibitor 0, MT1-MMP act inh -4, bovine MsrA act -4, SKN-1 block 4 and MsrA inh confirm 2.
`COC(=O)c1[nH]c2ccccc2c1NC(=O)c1c(F)cccc1F` gave MsrA inh 0, MIN6 prolif 0, DAGLB inhibitor -1, MT1-MMP act inh 1, bovine MsrA act -3 and SKN-1 block 12.
For Cc1[nH]c2ccccc2c1/C=N/NC(=O)c1cccc(F)c1 the results were MsrA inh 4.8*, MIN6 prolif -1, DAGLB inhibitor 3, MT1-MMP act inh -3, bovine MsrA act -8, SKN-1 block 0 and MsrA inh confirm 4.
Screening COc1ccc(NS(=O)(=O)c2cccc(C(=O)NN=Cc3cc(Br)c(O)c(Br)c3)c2)cc1 returned MsrA inh 5.7*, MIN6 prolif -4, DAGLB inhibitor 22, MT1-MMP act inh 8, bovine MsrA act -6, SKN-1 block 15 and MsrA inh confirm 4.9*.
CC(C)[C@H](NS(=O)(=O)c1ccccc1)C(=O)OCC(=O)Nc1cccc(S(N)(=O)=O)c1 was read as MsrA inh 0, MIN6 prolif 1, DAGLB inhibitor 1, MT1-MMP act inh 2, bovine MsrA act -3 and SKN-1 block -3.
Screening COc1cccc(C2=N/C(=C\N(C)C)C(=O)O2)c1 returned MsrA inh 11*, MIN6 prolif 0, DAGLB inhibitor -1, MT1-MMP act inh -2, bovine MsrA act -8, SKN-1 block 14 and MsrA inh confirm 7.0*.
For O=C1CNC(=S)N1c1nc(-c2ccccc2)cs1 the results were MsrA inh 2, MIN6 prolif -2, DAGLB inhibitor 7, MT1-MMP act inh 1, bovine MsrA act -3 and SKN-1 block 10.
CS(=O)(=O)Nc1ccc(-c2cn3cccnc3n2)cc1 was read as MsrA inh 4.8*, MIN6 prolif 0, DAGLB inhibitor -2, MT1-MMP act inh 2, bovine MsrA act -4, SKN-1 block 6 and MsrA inh confirm 3.
For CC(=O)OCC(=O)Nc1ccc(N=Nc2ccccc2)cc1 the results were MsrA inh 5.9*, MIN6 prolif 0, DAGLB inhibitor 17, MT1-MMP act inh 10, bovine MsrA act -6, SKN-1 block 14 and MsrA inh confirm 4.
For COc1ccc(C(=O)N2CCCC(Nc3ccc(F)cc3)C2)c(OC)c1 (stereo not drawn) the results were MsrA inh 0, MIN6 prolif 7, DAGLB inhibitor 2, MT1-MMP act inh 2, bovine MsrA act -4 and SKN-1 block -2.
`Cc1cc2ccccn2c1C(=O)c1ccc(Cl)cc1` gave MsrA inh -1, MIN6 prolif -5, DAGLB inhibitor -3, MT1-MMP act inh -6, bovine MsrA act -3 and SKN-1 block 17.

High-throughput results deposited in PubChem BioAssay by several laboratories.
